Results as given in ChEMBL document CHEMBL1157792, “Pachycladins A-E, prostate cancer invasion and migration inhibitory Eunicellin-based diterpenoids from the red sea soft coral Cladiella pachyclados” (J Nat Prod, 2010).
Active and inactive are the calls of the source. The calls are words filed in the database; no cut-off is given here.

Columns and labels:
Format in all cases: functional, cell-based
[1] = system: PC-3; assay: Antimigratory activity against human PC3 cells at 50 uM by wound-healing assay
In short: (§1)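 Confluent PC-3 monolayers (>90%) in RPMI with 10% FBS, scratched with a pipet tip, washed with PBS, then given compound in DMSO, in triplicate, with DMSO vehicle control. Incubated 24 h serum-starved at 37 °C, fixed and stained with Diff Quick. Migrated cells counted in three or more random 400× fields; mean (SEM) per field.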

[2] = system: PC-3; assay: Antimigratory activity against human PC3 cells at 10 uM by wound-healing assay; in short: as §1
[3] = system: PC-3; assay: Antiinvasive activity against human PC3 cells at 10 uM by cultrex cell invasion assay
In short: (§2)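 PC-3 cells (50 000 per well) in serum-free RPMI seeded into the top chamber of wells coated with basement membrane extract (4 h, 37 °C), with compound in the top chamber. Lower chamber: RPMI with 10% FBS, fibronectin and N-formyl-met-leu-phe (10 nM) as chemoattractants. After 24 h at 37 °C, invaded cells stained with calcein-AM for 1 h; fluorescence read at ex 485/em 520 nm.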

[4] = system: PC-3; assay: Antiinvasive activity against human PC3 cells at 50 uM by cultrex cell invasion assay; in short: as §2
[5] = system: PC-3; assay: Antimigratory activity against human PC3 cells at 200 uM by wound-healing assay; in short: as §1
[6] = system: PC-3; assay: Antiproliferative activity against human PC3 cells at 50 uM after 96 hrs by MTT assay
In short: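 PC-3 cells (8 × 10^3 per well) allowed to attach for 24 h, then given serum-free RPMI with compound at 50, 20, 10 or 5 µM for 96 h at 37 °C, 5% CO2. MTT added for 4 h, formazan solubilized, absorbance read at 550 nm. Cell number taken from a hemocytometer-based standard curve; IC50 obtained by nonlinear regression of log concentration against cells/well.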

For C=C1CC[C@H](C(C)C)[C@@H]2[C@H]1[C@H]1C/C(C)=C\CC[C@@](C)(O)[C@@H]2O1, the Activity [1] was “Active”.

With CC(=O)O[C@]1(C)CC[C@H](C(C)C)[C@@H]2[C@H]1[C@H]1C[C@](C)(O)[C@@H](O)CC[C@@](C)(OC(C)=O)[C@@H]2O1 the Activity_index [2] was “Active” and the Activity [3] was “Active”.

For C=C1CC[C@H](C(C)C)[C@@H]2[C@H]1[C@H]1CC(=C)[C@]3(O)CC[C@@](C)(O3)[C@@H]2O1, the Activity [1] was “Active”.

With C=C1CC[C@H](C(C)C)[C@@H]2[C@H]1[C@H]1CC(=C)[C@@H](O)CC[C@@](C)(OC(C)=O)[C@@H]2O1 the Activity [1] was “Active”.

C=C1CC[C@H](C(C)C)[C@@H]2[C@H]1[C@H]1C[C@](C)(O)[C@@H](O)CC[C@@](C)(O)[C@@H]2O1 was tested, and the Activity [4] was “Active” and the Activity [1] was “Active”.

For C=C1C[C@H]2O[C@H]([C@@H]3[C@@H](C(C)C)[C@H](O)C[C@@](C)(OC(C)=O)[C@@H]32)[C@](C)(OC(C)=O)CC[C@@H]1O, the Activity [1] was “Active”.

For C=C1C[C@H]2O[C@H]([C@H]3[C@@H]2[C@](C)(OC(C)=O)CC[C@@H]3C(C)C)[C@@]2(C)CC[C@]1(O)O2, the Activity [1] was “Active”.

C=C1CC[C@H](C(C)C)[C@@H]2[C@H]1[C@H]1CC(=C)[C@@H](OC(C)=O)CC[C@@](C)(O)[C@@H]2O1 was tested, and the Activity [1] was “Active”.

With C=C1C[C@H]2O[C@H]([C@@H]3[C@@H](C(C)C)[C@H](O)C[C@@](C)(OC(=O)CCC)[C@@H]32)[C@](C)(OC(C)=O)CC[C@@H]1O the Activity [1] was “Active”.

C=C1CC[C@H](C(C)C)[C@@H]2[C@H]1[C@H]1CC(=C)[C@@H](OC(C)=O)CC[C@@](C)(OC(C)=O)[C@@H]2O1 was tested, and the Activity [1] was “Active”.

O=C1NC(=O)/C(=C/c2ccc(O)cc2)N1 was tested, and the Activity [5] was “Active”.

With CCCC(=O)O[C@]1(C)CC[C@H](C(C)C)[C@@H]2[C@H]1[C@H]1C[C@](C)(O)[C@@H](O)CC[C@@](C)(OC(C)=O)[C@@H]2O1 the Activity [4] was “Active”, the Activity [6] was “inactive” and the Activity [1] was “Active”.

With C=C1CC[C@H](C(C)C)[C@@H]2[C@H]1[C@H]1C[C@](C)(O)[C@@H](OC)CC[C@@](C)(O)[C@@H]2O1 the Activity [4] was “Active” and the Activity [1] was “Active”.

For CC(=O)O[C@]1(C)CC[C@H](C(C)C)[C@@H]2[C@H]1[C@H]1C[C@]3(C)CCC[C@@](C)(O3)[C@@H]2O1, the Activity [4] was “Active” and the Activity [1] was “Active”.

In the case of C=C1CC[C@H](C(C)C)[C@@H]2[C@H]1[C@H]1C[C@](C)(O)[C@@H](O)CC[C@@](C)(OC(C)=O)[C@@H]2O1, the Activity [1] is reported as “Active”.

In the case of C=C1CC[C@H](C(C)C)[C@@H]2[C@H]1[C@@H]1CC(=C)[C@@H](O)CC[C@](C)(O)[C@H]2O1, the Activity [1] is reported as “Active”.
